Experimental data from publication PMC12329029 (Scientific Reports, 2025).

Legend:
MCF-7 = settings: read-out: activity against MCF-7 breast cancer cells in vitro; cited from earlier work
[1] = system: proapoptotic Bax in MDA-MB-231 cells; experiment: Bax concentration in cell lysates; type: cell-based, human; settings: 20 µM, 24 h
In short: (§1)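 MDA-MB-231 cells were grown in DMEM with 10% FBS and 1% penicillin/streptomycin at 37 °C, 5% CO2. They were reseeded in phenol-red-free DMEM with 10% CPSR1, used near 80% confluence and exposed to 20 µM for 24 h; untreated cells were the control. Cells were trypsinised, washed thrice in cold PBS, spun at 1000× g for 5 min at 4 °C, and 1.5 × 10^6 cells were lysed. Supernatants were frozen at −70 °C. Target protein was measured by antibody-precoated high-sensitivity kit. Three independent experiments in duplicate; one-way ANOVA with Tukey test.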

[2] = system: Akt protein in MDA-MB-231 cells; experiment: Akt concentration in cell lysates; type: cell-based, human; settings: 20 µM, 24 h, control 8.22 U/mL
In short: as §1

[3] = system: p53 tumour suppressor in MDA-MB-231 cells; experiment: p53 concentration in cell lysates; type: cell-based, human; settings: 20 µM, 24 h
In short: as §1

Row | SMILES | IC50 (MCF-7) | concentration of Bax [1] | concentration of Akt [2] | change of p53 level vs control [3]
1 | CC(=O)OC1CCC2(C)C(CCC3(C)C2CC=C2C4CC(C)(C)CCC4(C(=O)n4ccc(=O)[nH]c4=O)CCC23C)C1(C)C (stereo not drawn) [1-[(3β)-3-(acetyloxy)-28-oxoolean-12-en-28-yl]-2,4(1 H,3 H)-pyrimidinedione] | < 0.1 µM | – | – | –
2 | C[C@H]1[C@H](C)CC[C@]2(C(=O)O)CC[C@]3(C)C(=CC[C@@H]4[C@@]5(C)CC[C@H](O)C(C)(C)[C@@H]5CC[C@]43C)[C@H]12 [Ursolic acid 1, Ursolic acid] | – | 760 pg/mL | 4.49 U/mL | increased the p53 concentration, but the values were statistically insignificant
